# Experimental data from ChEMBL document CHEMBL3243986, “Synthesis and analgetic activity of some 5-aryl-2azabicyclo[3.2.1]octanes” (J Med Chem, 1978).
# The source made the active and inactive calls.
# System: Mus musculus
# Assay: Analgesic activity in sc dosed CD-1 mouse assessed as delay in response to noxious heat stimuli measured after 15 to 60 mins post dosing by D'Amour-Smith tail-flick method
# Type: functional
# Details: CD-1, Tail
# How it was run: (§1)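 Male CD-1 mice, ten per group, held in a plexiglass restrainer; an intense light beam served as the noxious heat stimulus, and tail-flick latency was recorded automatically. Two baseline readings were taken, unstable animals were excluded, and a cutoff was set. Dosing was sc, with vehicle at 10 mL/kg. Tests ran at 15, 30, 45 and 60 min, then at the peak time for at least three doses. Response past cutoff counted as analgesia; ED50 by linear regression.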
row,SMILES,ED50 [mg/kg]
1,Br.Oc1cccc(C23CCC(C2)N(CCc2ccc(Cl)c(Cl)c2)CC3)c1 (racemic),2.73
2,Br.Oc1cccc(C23CCC(C2)N(CCc2cccc(Cl)c2)CC3)c1 (racemic),5.46
3,Br.Oc1cccc(C23CCC(C2)N(CCc2ccc(Cl)cc2)CC3)c1 (racemic),7.32
4,Br.Oc1cccc(C23CCC(C2)N(CCc2ccccc2)CC3)c1 (racemic),6.45
5,Br.Oc1cccc(C23CCC(C2)N(Cc2ccco2)CC3)c1 (racemic),10
6,Br.COc1cccc(C23CCC(C2)N(CCc2ccccc2)CC3)c1 (racemic),13
7,Br.CCCCN1CCC2(c3cccc(OC)c3)CCC1C2 (racemic),9.71
8,Br.CCN1CCC2(c3cccc(OC)c3)CCC1C2 (racemic),17.7
9,Br.Cc1ccc(CCN2CCC3(c4cccc(O)c4)CCC2C3)cc1 (racemic),8.54
10,Br.Oc1ccc(CCN2CCC3(c4cccc(O)c4)CCC2C3)cc1 (racemic),25
11,Br.Oc1cccc(C23CCC(C2)N(CCc2cccs2)CC3)c1 (racemic),11
12,Br.CC(=O)Oc1cccc(C23CCC(C2)N(CCc2ccccc2)CC3)c1 (racemic),2.82
13,Br.CC(=O)Oc1cccc(C23CCC(C2)N(CCc2cccs2)CC3)c1 (racemic),≤ 3.8
14,CC(C)=CCN1CC[C@]2(C)c3cc(O)ccc3C[C@H]1[C@H]2C [(+)-PENTAZOCINE],14.6

# System: Mus musculus
# Assay: Analgesic activity in CD-1 mouse assessed as delay in response to noxious heat stimuli at 2 mg/kg, sc measured after 15 to 60 mins post dosing by D'Amour-Smith tail-flick method relative to control
# Type: functional
# Details: route subcutaneous
# How it was run: as §1
row,SMILES,Activity [%]
1,Br.O=C(CCCN1CCC2(c3cccc(O)c3)CCC1C2)c1ccc(F)cc1 (racemic),40
2,Br.COc1cccc(C23CCC(C2)N(CCCC(=O)c2ccc(F)cc2)CC3)c1 (racemic),10

# System: Mus musculus
# Assay: Analgesic activity in CD-1 mouse assessed as delay in response to noxious heat stimuli at 25 mg/kg, sc measured after 15 to 60 mins post dosing by D'Amour-Smith tail-flick method relative to control
# Type: functional
# Details: route subcutaneous
# How it was run: as §1
row,SMILES,Activity [%]
1,Br.CC(C)=CCN1CCC2(c3cccc(O)c3)CCC1C2 (racemic),20
2,Br.Oc1cccc(C23CCC(C2)N(CC2CC2)CC3)c1 (racemic),30
3,Br.CCCCCN1CCC2(c3cccc(O)c3)CCC1C2 (racemic),20
4,Br.CCCCN1CCC2(c3cccc(O)c3)CCC1C2 (racemic),30
5,Br.CCCN1CCC2(c3cccc(O)c3)CCC1C2 (racemic),20
6,Br.CCN1CCC2(c3cccc(O)c3)CCC1C2 (racemic),30
7,Br.CN1CCC2(c3cccc(O)c3)CCC1C2 (racemic),40
8,Br.CCCCCN1CCC2(c3cccc(OC)c3)CCC1C2 (racemic),40
9,Br.CCCN1CCC2(c3cccc(OC)c3)CCC1C2 (racemic),40
10,Br.COc1cccc(C23CCC(C2)N(C)CC3)c1 (racemic),10
11,Br.CC(=O)Oc1cccc(C23CCC(C2)N(C)CC3)c1 (racemic),14

# System: Mus musculus
# Assay: Analgesic activity in sc dosed CD-1 mouse assessed as inhibition of phenylquinone-induced writhing administered 15 to 90 mins prior challenge measured 5 mins post challenge
# Type: functional
# Details: CD-1, sc
# How it was run: (§2)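 Male CD-1 mice, 18–24 g, five per group, dosed 15, 30, 60 or 90 min before phenyl-p-benzoquinone (0.125% in 5% aqueous ethanol); vehicle controls. Writhes were counted over 10 min, starting 5 min after challenge. For dose–response, ten mice per dose were tested at the peak time, with four doses plus control, randomized. Result given as % inhibition of writhes; ED50 by computer linear regression.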
row,SMILES,ED50 [mg/kg]
1,Br.Oc1cccc(C23CCC(C2)N(CCc2ccc(Cl)c(Cl)c2)CC3)c1 (racemic),0.75
2,Br.Oc1cccc(C23CCC(C2)N(CCc2cccc(Cl)c2)CC3)c1 (racemic),0.46
3,Br.Oc1cccc(C23CCC(C2)N(CCc2ccc(Cl)cc2)CC3)c1 (racemic),0.42
4,Br.Oc1cccc(C23CCC(C2)N(CCc2ccccc2)CC3)c1 (racemic),0.68
5,Br.O=C(CCCN1CCC2(c3cccc(O)c3)CCC1C2)c1ccc(F)cc1 (racemic),0.35
6,Br.Oc1cccc(C23CCC(C2)N(Cc2ccco2)CC3)c1 (racemic),22.7
7,Br.CC(C)=CCN1CCC2(c3cccc(O)c3)CCC1C2 (racemic),25
8,Br.Oc1cccc(C23CCC(C2)N(CC2CC2)CC3)c1 (racemic),5.44
9,Br.CCCCCN1CCC2(c3cccc(O)c3)CCC1C2 (racemic),8.34
10,Br.CCCCN1CCC2(c3cccc(O)c3)CCC1C2 (racemic),8.66
11,Br.CCCN1CCC2(c3cccc(O)c3)CCC1C2 (racemic),8.79
12,Br.CN1CCC2(c3cccc(O)c3)CCC1C2 (racemic),10
13,Br.COc1cccc(C23CCC(C2)N(CCc2ccccc2)CC3)c1 (racemic),5.99
14,Br.COc1cccc(C23CCC(C2)N(CCCC(=O)c2ccc(F)cc2)CC3)c1 (racemic),0.85
15,Br.CCCCCN1CCC2(c3cccc(OC)c3)CCC1C2 (racemic),5.77
16,Br.CCCCN1CCC2(c3cccc(OC)c3)CCC1C2 (racemic),4.87
17,Br.CCCN1CCC2(c3cccc(OC)c3)CCC1C2 (racemic),7.4
18,Br.CCN1CCC2(c3cccc(OC)c3)CCC1C2 (racemic),11.9
19,Br.COc1cccc(C23CCC(C2)N(C)CC3)c1 (racemic),6.96
20,Br.Cc1ccc(CCN2CCC3(c4cccc(O)c4)CCC2C3)cc1 (racemic),0.58
21,Br.Oc1ccc(CCN2CCC3(c4cccc(O)c4)CCC2C3)cc1 (racemic),2.08
22,Br.Oc1cccc(C23CCC(C2)N(CCc2cccs2)CC3)c1 (racemic),0.72
23,Br.CC(=O)Oc1cccc(C23CCC(C2)N(C)CC3)c1 (racemic),14.1
24,Br.CC(=O)Oc1cccc(C23CCC(C2)N(CCc2ccccc2)CC3)c1 (racemic),1
25,Br.CC(=O)Oc1cccc(C23CCC(C2)N(CCc2cccs2)CC3)c1 (racemic),0.95
26,CC(C)=CCN1CC[C@]2(C)c3cc(O)ccc3C[C@H]1[C@H]2C [(+)-PENTAZOCINE],2.4
27,CN1CC[C@]23c4c5ccc(O)c4O[C@H]2[C@@H](O)C=C[C@H]3[C@H]1C5 [MORPHINE],0.68

# System: Mus musculus
# Assay: Analgesic activity in po dosed CD-1 mouse assessed as delay in response to noxious heat stimuli measured after 15 to 60 mins post dosing by D'Amour-Smith tail-flick method
# Type: functional
# Details: CD-1, Tail
row,SMILES,ED50 [mg/kg]
1,Br.CC(=O)Oc1cccc(C23CCC(C2)N(CCc2ccccc2)CC3)c1 (racemic),35

# System: Mus musculus
# Assay: Toxicity in sc dosed CD-1 mouse assessed as overt effects
# Type: organism-based
# Details: in vivo
row,SMILES,Activity
1,Br.Oc1ccc(CCN2CCC3(c4cccc(O)c4)CCC2C3)cc1 (racemic),Toxic

# System: Mus musculus
# Assay: Analgesic activity in CD-1 mouse assessed as inhibition of phenylquinone-induced writhing at 10 mg/kg, sc administered 15 to 90 mins prior challenge measured 5 mins post challenge
# Type: functional
# Details: CD-1, sc, route subcutaneous
# How it was run: as §2
row,SMILES,inhibition in vivo at 10 mg/kg [%]
1,Br.CCN1CCC2(c3cccc(O)c3)CCC1C2 (racemic),41

# System: Mus musculus
# Assay: Inhibition of morphine-induced mania in sc dosed CD-1 mouse assessed as inhibition of stereotypic activity measured after 15 to 30 mins
# Type: functional
# Details: not given
# How it was run: (§3)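 Male mice, 18–30 g, two pairs per group, dosed randomly. Controls received morphine sulfate 25 mg/kg sc; test groups received morphine plus compound. Animals were watched for 15–30 min for stereotyped increase in motor activity, and blocking of this behaviour was scored positive. For dose range, ED50 by linear regression.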
row,SMILES,ED50
1,Br.COc1cccc(C23CCC(C2)N(CCc2ccccc2)CC3)c1 (racemic),Active

# Same assay, conditions: CD-1, sc
row,SMILES,ED50 [mg/kg]
1,Br.Oc1cccc(C23CCC(C2)N(CCc2ccccc2)CC3)c1 (racemic),1.06
2,Br.O=C(CCCN1CCC2(c3cccc(O)c3)CCC1C2)c1ccc(F)cc1 (racemic),2.01
3,Br.Oc1cccc(C23CCC(C2)N(Cc2ccco2)CC3)c1 (racemic),3.7
4,Br.CCCCCN1CCC2(c3cccc(O)c3)CCC1C2 (racemic),4.31
5,Br.COc1cccc(C23CCC(C2)N(CCCC(=O)c2ccc(F)cc2)CC3)c1 (racemic),3.7
6,Br.CCCN1CCC2(c3cccc(OC)c3)CCC1C2 (racemic),8.3
7,Br.COc1cccc(C23CCC(C2)N(C)CC3)c1 (racemic),50
8,Br.Cc1ccc(CCN2CCC3(c4cccc(O)c4)CCC2C3)cc1 (racemic),≤ 10
9,Br.Oc1cccc(C23CCC(C2)N(CCc2cccs2)CC3)c1 (racemic),10
10,Br.CC(=O)Oc1cccc(C23CCC(C2)N(C)CC3)c1 (racemic),16
11,CC(C)=CCN1CC[C@]2(C)c3cc(O)ccc3C[C@H]1[C@H]2C [(+)-PENTAZOCINE],13.8
12,C=CCN1CC[C@]23c4c5ccc(O)c4O[C@H]2[C@@H](O)C=C[C@H]3[C@H]1C5 [NALORPHINE],0.43

# System: Mus musculus
# Assay: Inhibition of morphine-induced mania in CD-1 mouse assessed as inhibition of stereotypic activity at 10 mg/kg, sc measured after 15 to 30 mins
# Type: functional
# Details: not given
# How it was run: as §3
row,SMILES,inhibition
1,Br.Oc1cccc(C23CCC(C2)N(CCc2ccc(Cl)c(Cl)c2)CC3)c1 (racemic),inactive
2,Br.CC(C)=CCN1CCC2(c3cccc(O)c3)CCC1C2 (racemic),inactive
3,Br.CCCN1CCC2(c3cccc(O)c3)CCC1C2 (racemic),inactive
4,Br.CCN1CCC2(c3cccc(O)c3)CCC1C2 (racemic),inactive
5,Br.CCCCCN1CCC2(c3cccc(OC)c3)CCC1C2 (racemic),inactive
6,Br.CCCCN1CCC2(c3cccc(OC)c3)CCC1C2 (racemic),inactive
7,Br.CC(=O)Oc1cccc(C23CCC(C2)N(CCc2ccccc2)CC3)c1 (racemic),inactive

# Same assay, conditions: CD-1, sc, route subcutaneous
row,SMILES,inhibition in vivo at 10 mg/kg [%]
1,Br.Oc1cccc(C23CCC(C2)N(CCc2cccc(Cl)c2)CC3)c1 (racemic),20
2,Br.Oc1cccc(C23CCC(C2)N(CCc2ccc(Cl)cc2)CC3)c1 (racemic),50
3,Br.Oc1cccc(C23CCC(C2)N(CC2CC2)CC3)c1 (racemic),20
4,Br.CCCCN1CCC2(c3cccc(O)c3)CCC1C2 (racemic),40
5,Br.CCN1CCC2(c3cccc(OC)c3)CCC1C2 (racemic),10
6,Br.Oc1ccc(CCN2CCC3(c4cccc(O)c4)CCC2C3)cc1 (racemic),20

# System: Mus musculus
# Assay: Toxicity in sc dosed CD-1 mouse assessed as physical dependence liability by infusion test
# Type: organism-based
# Details: in vivo
row,SMILES,Activity
1,Br.Oc1cccc(C23CCC(C2)N(CCc2ccccc2)CC3)c1 (racemic),Non-toxic

# System: Mus musculus
# Assay: Analgesic activity in po dosed CD-1 mouse assessed as inhibition of phenylquinone-induced writhing administered 15 to 90 mins prior challenge measured 5 mins post challenge
# Type: functional
# Details: CD-1, po
# How it was run: as §2
row,SMILES,ED50 [mg/kg]
1,Br.Oc1cccc(C23CCC(C2)N(CCc2ccccc2)CC3)c1 (racemic),60.9
2,Br.CC(=O)Oc1cccc(C23CCC(C2)N(CCc2ccccc2)CC3)c1 (racemic),15.2
3,Br.CC(=O)Oc1cccc(C23CCC(C2)N(CCc2cccs2)CC3)c1 (racemic),64
